Numbering of substitutions follows the chain as printed.
Tests used:
Settings in all cases: stereoisomer not certain
[1] = target: T1, OR2A12 (Homo sapiens) (UniProt Q8NGT7)
T1 sequence (whole entry): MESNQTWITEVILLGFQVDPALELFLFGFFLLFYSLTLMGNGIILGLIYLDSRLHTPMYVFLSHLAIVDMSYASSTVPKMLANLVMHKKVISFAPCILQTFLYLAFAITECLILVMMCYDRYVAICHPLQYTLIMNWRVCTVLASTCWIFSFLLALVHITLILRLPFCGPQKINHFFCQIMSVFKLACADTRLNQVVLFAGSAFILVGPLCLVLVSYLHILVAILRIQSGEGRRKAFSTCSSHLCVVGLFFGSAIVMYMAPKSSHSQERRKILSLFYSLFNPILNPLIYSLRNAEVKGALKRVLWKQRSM
Method in brief: (§1)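 Values were gathered from published papers (main text and supplementary material), with extra details requested from the original authors when needed, and checked for typos and inconsistencies. Each receptor–molecule pair is called responsive (active) if the original authors judged the measured signal statistically different from baseline, and non-responsive (inactive) otherwise. Assay methods varied by source, often transient mammalian cell-line luciferase assays. Recorded details include cell line, G-protein, co-transfected protein and tags.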

[2] = target: T2, OR2A14 (Homo sapiens) (UniProt Q96R47)
T2 sequence (whole entry): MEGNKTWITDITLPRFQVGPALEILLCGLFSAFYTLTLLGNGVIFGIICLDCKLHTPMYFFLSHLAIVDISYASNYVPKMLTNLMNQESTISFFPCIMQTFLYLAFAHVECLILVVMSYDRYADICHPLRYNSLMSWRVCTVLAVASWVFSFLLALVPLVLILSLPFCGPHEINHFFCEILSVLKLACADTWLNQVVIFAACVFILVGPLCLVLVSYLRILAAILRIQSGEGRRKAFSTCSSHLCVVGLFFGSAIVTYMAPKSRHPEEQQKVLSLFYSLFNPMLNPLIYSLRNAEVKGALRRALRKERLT
Method in brief: as §1

[3] = target: T3, OR2A2 (Homo sapiens) (UniProt Q6IF42)
T3 sequence (whole entry): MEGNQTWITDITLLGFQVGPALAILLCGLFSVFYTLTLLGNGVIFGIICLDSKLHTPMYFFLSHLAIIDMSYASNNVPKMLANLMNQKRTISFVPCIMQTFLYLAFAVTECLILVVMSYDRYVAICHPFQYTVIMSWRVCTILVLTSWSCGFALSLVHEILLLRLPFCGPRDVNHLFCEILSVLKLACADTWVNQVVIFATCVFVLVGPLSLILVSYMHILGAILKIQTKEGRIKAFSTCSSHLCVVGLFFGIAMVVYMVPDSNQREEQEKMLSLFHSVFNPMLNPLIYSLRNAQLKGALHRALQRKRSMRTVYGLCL
Method in brief: as §1

[4] = target: T4, OR2A25 (Homo sapiens) (UniProt A4D2G3)
T4 sequence (whole entry): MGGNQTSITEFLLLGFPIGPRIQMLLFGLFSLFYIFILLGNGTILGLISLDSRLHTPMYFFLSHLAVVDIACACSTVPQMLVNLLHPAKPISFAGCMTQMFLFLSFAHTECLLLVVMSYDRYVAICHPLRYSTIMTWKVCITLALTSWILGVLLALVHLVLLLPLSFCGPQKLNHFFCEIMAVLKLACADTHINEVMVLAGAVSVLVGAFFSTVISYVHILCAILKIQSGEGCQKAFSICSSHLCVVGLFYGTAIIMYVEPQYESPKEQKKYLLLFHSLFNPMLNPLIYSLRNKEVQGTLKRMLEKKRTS
Method in brief: as §1

[5] = target: T5, OR2A4 (Homo sapiens) (UniProt O95047)
T5 sequence (whole entry): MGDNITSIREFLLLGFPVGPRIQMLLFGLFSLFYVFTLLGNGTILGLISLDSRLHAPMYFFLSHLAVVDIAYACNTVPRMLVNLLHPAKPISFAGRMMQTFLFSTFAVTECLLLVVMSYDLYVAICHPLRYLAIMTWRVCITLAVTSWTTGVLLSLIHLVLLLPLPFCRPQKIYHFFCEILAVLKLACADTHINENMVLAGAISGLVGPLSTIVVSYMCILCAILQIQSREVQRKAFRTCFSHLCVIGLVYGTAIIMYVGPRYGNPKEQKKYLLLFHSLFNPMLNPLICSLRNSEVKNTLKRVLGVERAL
Method in brief: as §1

[6] = target: T6, OR2A5 (Homo sapiens) (UniProt Q96R48)
T6 sequence (whole entry): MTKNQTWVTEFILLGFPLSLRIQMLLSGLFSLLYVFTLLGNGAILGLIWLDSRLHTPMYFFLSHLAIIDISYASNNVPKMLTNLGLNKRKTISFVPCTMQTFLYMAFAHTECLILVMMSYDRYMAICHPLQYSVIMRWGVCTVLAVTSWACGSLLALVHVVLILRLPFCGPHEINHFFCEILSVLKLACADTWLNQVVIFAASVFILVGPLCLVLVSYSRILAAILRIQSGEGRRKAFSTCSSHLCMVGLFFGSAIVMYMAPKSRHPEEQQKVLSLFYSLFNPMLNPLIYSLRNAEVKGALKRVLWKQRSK
Method in brief: as §1

[7] = target: T7, OR2A7 (Homo sapiens) (UniProt Q96R45)
T7 sequence (whole entry): T5 sequence (whole entry) with R9T, R238C, V250F
Method in brief: as §1

[8] = target: T8, OR2AE1 (Homo sapiens) (UniProt Q8NHA4)
T8 sequence (whole entry): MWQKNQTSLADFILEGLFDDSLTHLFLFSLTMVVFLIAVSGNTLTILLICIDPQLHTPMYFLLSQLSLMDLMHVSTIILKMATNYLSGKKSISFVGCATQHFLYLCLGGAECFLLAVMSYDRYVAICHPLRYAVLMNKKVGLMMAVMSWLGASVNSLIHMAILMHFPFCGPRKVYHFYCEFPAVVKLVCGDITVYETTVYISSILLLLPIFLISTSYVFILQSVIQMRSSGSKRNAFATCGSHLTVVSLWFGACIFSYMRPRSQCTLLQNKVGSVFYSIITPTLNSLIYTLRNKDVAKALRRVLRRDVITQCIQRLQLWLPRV
Method in brief: as §1

[9] = target: T9, OR2AG1 (Homo sapiens) (UniProt Q9H205)
T9 sequence (whole entry): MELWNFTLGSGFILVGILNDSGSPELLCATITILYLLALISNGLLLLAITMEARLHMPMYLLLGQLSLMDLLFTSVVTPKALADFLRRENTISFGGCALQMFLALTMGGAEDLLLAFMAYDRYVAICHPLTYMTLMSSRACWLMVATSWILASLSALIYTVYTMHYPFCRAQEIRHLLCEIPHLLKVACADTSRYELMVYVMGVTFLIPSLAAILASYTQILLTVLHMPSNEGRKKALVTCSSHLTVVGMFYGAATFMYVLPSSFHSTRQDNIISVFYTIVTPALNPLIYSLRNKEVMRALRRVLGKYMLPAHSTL
Method in brief: as §1

[10] = target: T10, OR2AG2 (Homo sapiens) (UniProt A6NM03)
T10 sequence (whole entry): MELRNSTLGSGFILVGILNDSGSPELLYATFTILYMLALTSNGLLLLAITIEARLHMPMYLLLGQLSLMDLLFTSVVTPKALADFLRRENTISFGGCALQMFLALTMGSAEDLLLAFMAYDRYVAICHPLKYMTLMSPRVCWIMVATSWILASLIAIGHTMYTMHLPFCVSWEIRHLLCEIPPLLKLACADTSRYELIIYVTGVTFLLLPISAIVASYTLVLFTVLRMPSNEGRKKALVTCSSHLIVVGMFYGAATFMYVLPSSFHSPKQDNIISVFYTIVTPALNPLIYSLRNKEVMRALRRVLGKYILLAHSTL
Method in brief: as §1

[11] = target: T11, OR2AJ1 (Homo sapiens) (UniProt Q8NGZ0)
T11 sequence (whole entry): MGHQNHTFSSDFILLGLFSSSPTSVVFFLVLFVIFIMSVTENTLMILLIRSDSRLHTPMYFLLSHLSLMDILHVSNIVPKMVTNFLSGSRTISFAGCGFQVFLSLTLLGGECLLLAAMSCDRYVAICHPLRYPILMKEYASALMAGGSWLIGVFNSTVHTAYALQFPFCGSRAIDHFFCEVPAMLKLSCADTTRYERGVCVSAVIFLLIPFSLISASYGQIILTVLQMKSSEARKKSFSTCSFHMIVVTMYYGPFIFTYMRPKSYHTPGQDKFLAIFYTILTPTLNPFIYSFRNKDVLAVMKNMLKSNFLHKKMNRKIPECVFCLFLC
Method in brief: as §1

[12] = target: T12, OR2AK2 (Homo sapiens) (UniProt Q8NG84)
T12 sequence (whole entry): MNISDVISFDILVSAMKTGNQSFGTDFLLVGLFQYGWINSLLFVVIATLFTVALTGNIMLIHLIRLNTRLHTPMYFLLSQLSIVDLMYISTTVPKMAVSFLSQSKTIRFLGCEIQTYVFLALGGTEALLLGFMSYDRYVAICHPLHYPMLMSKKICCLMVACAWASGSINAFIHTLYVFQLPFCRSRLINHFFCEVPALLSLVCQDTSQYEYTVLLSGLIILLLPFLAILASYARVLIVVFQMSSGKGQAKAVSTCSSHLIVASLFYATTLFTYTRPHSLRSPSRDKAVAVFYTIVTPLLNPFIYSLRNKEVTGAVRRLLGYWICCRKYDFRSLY
Method in brief: as §1

[13] = target: T13, OR2AP1 (Homo sapiens) (UniProt Q8NGE2)
T13 sequence (whole entry): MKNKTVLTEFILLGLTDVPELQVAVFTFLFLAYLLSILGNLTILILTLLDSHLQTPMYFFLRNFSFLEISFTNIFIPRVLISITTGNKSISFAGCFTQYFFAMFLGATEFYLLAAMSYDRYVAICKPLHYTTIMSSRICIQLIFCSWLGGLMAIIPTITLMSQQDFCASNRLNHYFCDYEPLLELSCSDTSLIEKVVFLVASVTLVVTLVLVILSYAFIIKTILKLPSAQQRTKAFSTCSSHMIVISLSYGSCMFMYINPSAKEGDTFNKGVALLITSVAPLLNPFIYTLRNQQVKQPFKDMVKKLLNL
Method in brief: as §1

[14] = target: T14, OR2AT4 (Homo sapiens) (UniProt A6NND4)
T14 sequence (whole entry): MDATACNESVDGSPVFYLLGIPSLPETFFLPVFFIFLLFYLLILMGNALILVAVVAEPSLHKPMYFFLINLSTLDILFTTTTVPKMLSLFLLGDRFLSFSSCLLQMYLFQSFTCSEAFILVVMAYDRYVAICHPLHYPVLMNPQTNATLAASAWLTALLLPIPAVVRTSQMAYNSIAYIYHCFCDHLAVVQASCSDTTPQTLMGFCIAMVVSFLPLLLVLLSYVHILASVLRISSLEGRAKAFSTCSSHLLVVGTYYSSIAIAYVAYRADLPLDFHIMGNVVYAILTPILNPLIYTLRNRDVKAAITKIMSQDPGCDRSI
Method in brief: as §1

[15] = target: T15, OR2B11 (Homo sapiens) (UniProt Q5JQS5)
T15 sequence (whole entry): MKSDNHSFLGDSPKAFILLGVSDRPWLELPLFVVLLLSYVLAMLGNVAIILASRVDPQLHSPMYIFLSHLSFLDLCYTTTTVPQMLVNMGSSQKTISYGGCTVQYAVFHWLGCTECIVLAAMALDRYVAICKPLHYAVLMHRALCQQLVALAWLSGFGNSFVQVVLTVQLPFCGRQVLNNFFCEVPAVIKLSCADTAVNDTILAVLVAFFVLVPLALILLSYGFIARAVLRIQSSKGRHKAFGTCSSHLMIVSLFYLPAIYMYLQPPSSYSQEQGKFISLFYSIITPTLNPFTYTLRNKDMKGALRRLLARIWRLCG
Method in brief: as §1

[16] = target: T16, OR2B2 (Homo sapiens) (UniProt Q9GZK3)
T16 sequence (whole entry): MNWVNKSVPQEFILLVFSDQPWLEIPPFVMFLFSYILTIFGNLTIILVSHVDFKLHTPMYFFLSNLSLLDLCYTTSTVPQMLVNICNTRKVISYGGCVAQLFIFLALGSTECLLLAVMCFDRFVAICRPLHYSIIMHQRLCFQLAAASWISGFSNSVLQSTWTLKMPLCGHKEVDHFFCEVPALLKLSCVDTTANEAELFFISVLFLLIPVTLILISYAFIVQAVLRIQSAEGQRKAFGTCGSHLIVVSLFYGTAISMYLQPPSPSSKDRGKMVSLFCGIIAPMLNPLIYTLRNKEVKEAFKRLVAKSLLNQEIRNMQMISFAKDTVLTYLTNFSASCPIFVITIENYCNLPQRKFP
Method in brief: as §1

[17] = system: T17, OR2A1 T73A R74C S168C
T17 sequence (whole entry): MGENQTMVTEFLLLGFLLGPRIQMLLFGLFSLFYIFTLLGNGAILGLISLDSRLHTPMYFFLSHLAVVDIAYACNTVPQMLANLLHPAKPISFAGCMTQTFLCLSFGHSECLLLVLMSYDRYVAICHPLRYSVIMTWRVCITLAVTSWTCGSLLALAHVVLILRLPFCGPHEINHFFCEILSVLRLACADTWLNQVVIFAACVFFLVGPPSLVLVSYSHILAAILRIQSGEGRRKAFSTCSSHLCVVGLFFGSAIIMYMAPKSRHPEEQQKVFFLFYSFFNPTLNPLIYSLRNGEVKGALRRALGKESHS
Method in brief: as §1

[18] = system: T18, OR2A2
T18 sequence (whole entry): T3 sequence (whole entry) with F280L
Method in brief: as §1

[19] = system: T19, OR2A5 I126V A202S A255T
T19 sequence (whole entry): T6 sequence (whole entry) with I126V, A202S, A255T
Method in brief: as §1

[20] = system: T20, OR2A7
T20 sequence (whole entry): T5 sequence (whole entry) with R238C, V250F
Method in brief: as §1

Measured: odorant receptor agonist call

CC(=O)c1c(C)c([N+](=O)[O-])c(C(C)(C)C)c([N+](=O)[O-])c1C
not listed: [17] | [18] | [19] | [20]
inactive: all other assays above

CCC(=O)O
inactive: [7]

CCCCCCCC(=O)OC
inactive: [7]

CC(=O)O
inactive: [7]

CC(C=O)Cc1ccc(C(C)(C)C)cc1 (stereo not given)
active: [7]

CCCCCCC=CCCC=O
inactive: all assays above

— the M2OR odorant receptor database
